{"source": "ChEMBL document CHEMBL1124747", "about": "“Properties of the nucleic acid photoaffinity labeling agent 3-azidoamsacrine” (J Med Chem, 1990)", "key": {"[1]": {"assay": "Half-life was evaluated in water in the absence of light", "assay_type": "ADME"}, "[2]": {"assay": "Ability to block cleavage of TTT/AAA site in DraI enzyme with the light activated test compound/DNA ratio 1:8(no. of sites=3); += light activation", "summary_of_the_method": "(§1)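 pBR322 plasmid mixed with drug at 0.015, 0.12 or 0.48 mM (drug:DNA 1:8, 1:1 or 4:1), equilibrated on ice 30 min in the dark in 5 mM potassium phosphate pH 5.5, then irradiated 1 h with a medium-pressure Hg lamp (<340 nm filtered); dark set kept as control. Digested overnight with 10× excess enzyme plus DTT; fragments resolved on 1.2% agarose in TBE.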"}, "[3]": {"assay": "Ability to block cleavage of TTT/AAA site in DraI enzyme with the light activated test compound/DNA ratio 4(no. of sites=3); += light activation", "summary_of_the_method": "as §1"}, "[4]": {"assay": "Ability to block cleavage of GG/CC site in HaeIII enzyme with the light activated test compound/DNA ratio 1(no. of sites=22); += light activation", "summary_of_the_method": "as §1"}, "[5]": {"assay": "Ability to block cleavage of G/ANTC site in Hinf1 enzyme with the light activated test compound/DNA ratio 4(no. of sites=10); += light activation", "summary_of_the_method": "as §1"}, "[6]": {"assay": "Induction frequency for L5178Y cells was evaluated at dose 0.005 mg/mL in dark-I condition (expt-I)", "assay_type": "functional, Mus musculus", "summary_of_the_method": "(§2)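 L5178Y suspension cells (3 × 10^6/mL, 5% CO2, 37 °C, shaking) exposed 20 h without activating enzyme; light arm irradiated 6.5 min (Hg lamp, <340 nm filtered). Cells washed, grown 24 h more and kept at 3 × 10^5/mL. Viability from 200 cells in soft agar; TFT (0.1 mg/mL) resistant colonies from 10^6 cells in triplicate dishes, counted at 10 days.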"}, "[7]": {"assay": "Relative toxicity against mammalian L5178Y cells at dose 0.005 mg/mL in dark condition (expt-II)", "assay_type": "functional, Mus musculus", "summary_of_the_method": "(§3)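 L5178Y mouse cells in suspension, 3 × 10^6 cells/mL, were exposed for 20 h at 37 °C in a shaker at 150 rpm under 5% CO2, without an activating enzyme. Light arms were irradiated for 6.5 min with a medium-pressure Hg lamp filtered to remove light below 340 nm; dark arms were not. Toxicity was taken as the Coulter-counted density of treated cells versus solvent control.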"}, "[8]": {"assay": "Relative toxicity against mammalian L5178Y cells at dose 0.005 mg/mL in light condition (expt-II)", "assay_type": "functional, Mus musculus", "summary_of_the_method": "as §3"}, "[9]": {"assay": "Viability of L5178Y cells was evaluated at dose 0.005 mg/mL in dark condition (expt-II)", "assay_type": "functional, Mus musculus", "summary_of_the_method": "(§4)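 L5178Y cells were exposed for 20 h at 3 × 10^6 cells/mL. Light arms then received 6.5 min of Hg-lamp irradiation filtered to remove light below 340 nm. Cells were washed twice in Fischer's medium, grown a further 24 h and held at 3 × 10^5 cells/mL. For viability, 200 cells were plated in soft-agar cloning medium in triplicate dishes, and colonies were counted by an automated counter after 10 days.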"}, "[10]": {"assay": "Mutation frequency for L5178Y cells was evaluated at dose 0.005 mg/mL in dark-I condition (expt-I)", "assay_type": "functional, Mus musculus", "summary_of_the_method": "as §2"}, "[11]": {"assay": "Mutation frequency for L5178Y cells was evaluated at dose 0.005 mg/mL in light-I condition (expt-I)", "assay_type": "functional, Mus musculus", "summary_of_the_method": "as §2"}, "[12]": {"assay": "Mutation frequency for L5178Y cells was evaluated at dose 0.008 mg/mL in dark-II condition (expt-I)", "assay_type": "functional, Mus musculus", "summary_of_the_method": "as §2"}, "[13]": {"assay": "Relative mutation induction for L5178Y cells was evaluated at dose 0.005 mg/mL in dark-I condition (expt-I)", "assay_type": "functional, Mus musculus", "summary_of_the_method": "as §2"}, "[14]": {"assay": "Relative mutation induction for L5178Y cells was evaluated at dose 0.008 mg/mL in dark-II condition (expt-I)", "assay_type": "functional, Mus musculus"}, "[15]": {"assay": "Relative toxicity against mammalian L5178Y cells at dose 0.008 mg/mL in light-2 condition (expt-I)", "assay_type": "functional, Mus musculus", "summary_of_the_method": "as §3"}, "[16]": {"assay": "Viability of L5178Y cells was evaluated at dose 0.008 mg/mL in dark-II condition (expt-I)", "assay_type": "functional, Mus musculus", "summary_of_the_method": "as §4"}, "[17]": {"assay": "Mean value of mutation induction for L5178Y cells was evaluated at dose 0.005 mg/mL in dark condition (expt-II)", "assay_type": "functional, Mus musculus", "summary_of_the_method": "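L5178Y cells in suspension culture, gassed with 5% CO2 in air, shaken at 150 rpm, 37 °C. Cells at 3 × 10^6/mL were dosed for 20 h, unirradiated and without activating enzyme, then washed twice in Fop and grown 24 h more. TFT-resistant mutants came from 10^6 cells plated in three dishes of cloning medium with 0.1 mg/mL TFT, colonies counted at 10 days; frequency expressed ×10^6.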"}, "[18]": {"assay": "Mutation frequency for L5178Y cells was evaluated at dose 0.005 mg/mL in dark condition (expt-II)", "assay_type": "functional, Mus musculus", "summary_of_the_method": "as §2"}, "[19]": {"assay": "Induction frequency for L5178Y cells was evaluated at dose 0.005 mg/mL in light-I condition (expt-I)", "assay_type": "functional, Mus musculus", "summary_of_the_method": "as §2"}, "[20]": {"assay": "Mean value of mutation induction for L5178Y cells was evaluated at dose 0.005 mg/mL in dark-I condition (expt-I)", "assay_type": "functional, Mus musculus", "summary_of_the_method": "as §2"}, "[21]": {"assay": "Mean value of mutation induction for L5178Y cells was evaluated at dose 0.008 mg/mL in light-II condition (expt-I)", "assay_type": "functional, Mus musculus", "summary_of_the_method": "as §2"}, "[22]": {"assay": "Ability to block cleavage of GCC/GGC site in NaeI enzyme with the light activated test compound/DNA ratio 4(no. of sites=4); += light activation", "summary_of_the_method": "as §1"}, "[23]": {"assay": "Ability to block cleavage of […] site in NciI enzyme with the light activated test compound/DNA ratio 1(no. of sites=10); += light activation", "summary_of_the_method": "as §1"}, "[24]": {"assay": "Ability to block cleavage of […] site in NciI enzyme with the light activated test compound/DNA ratio 1:8(no. of sites=10); += light activation", "summary_of_the_method": "as §1"}, "[25]": {"assay": "Ability to block cleavage of G/GNCC site in Restriction endonuclease Sau961 with the light activated test compound/DNA ratio 4(no. of sites=15); += light activation", "summary_of_the_method": "as §1"}}, "data": [{"smiles": "COc1cc(NS(C)(=O)=O)ccc1Nc1c2ccccc2nc2cc(N=[N+]=[N-])ccc12.Cl", "values": [{"measurement": "half-life", "setting": "[1]", "value": "> 14", "unit": "days"}, {"measurement": "Blockage activity", "setting": "[2]", "value": "Light activation"}, {"measurement": "Blockage activity", "setting": "[3]", "value": "Light activation"}, {"measurement": "Blockage activity", "setting": "[4]", "value": "Light activation"}, {"measurement": "Blockage activity", "setting": "[5]", "value": "Light activation"}, {"measurement": "Induced frequency", "setting": "[6]", "value": 319}, {"measurement": "Relative toxicity", "setting": "[7]", "value": 65}, {"measurement": "Relative toxicity", "setting": "[8]", "value": 65}, {"measurement": "Viability", "setting": "[9]", "value": 37.7}, {"measurement": "Mutation frequency", "setting": "[10]", "value": "427 10e6 F"}, {"measurement": "Mutation frequency", "setting": "[11]", "value": "434 10e6 F"}, {"measurement": "Mutation frequency", "setting": "[12]", "value": "565 10e6 F"}, {"measurement": "Relative activity", "setting": "[13]", "value": 53}, {"measurement": "Relative activity", "setting": "[14]", "value": 23}, {"measurement": "Relative toxicity", "setting": "[15]", "value": 55}, {"measurement": "Viability", "setting": "[16]", "value": 22.3}, {"measurement": "Mean value", "setting": "[17]", "value": 95}, {"measurement": "Mutation frequency", "setting": "[18]", "value": "504 10e6 F"}, {"measurement": "Induced frequency", "setting": "[19]", "value": 280}, {"measurement": "Mean value", "setting": "[20]", "value": 99.7}, {"measurement": "Mean value", "setting": "[21]", "value": 0}, {"measurement": "Blockage activity", "setting": "[22]", "value": "Light activation"}, {"measurement": "Blockage activity", "setting": "[23]", "value": "Light activation"}, {"measurement": "Blockage activity", "setting": "[24]", "value": "Light activation"}, {"measurement": "Blockage activity", "setting": "[25]", "value": "Light activation"}]}]}
